# Assay results taken from the RNAGym collection of RNA variant scans (doi:10.1126/science.aae0568).
# Fewer inactive variants are shown than the library holds.
# B1: tRNA (parent)
# chain: GUUCCGUUGGCGUAAUGGUAACGCGUCUCCCUCCUAAGGAGAAGACUGCGGGUUCGAGUCCCGUACGGAACG
# Variants of: B1
# Assay: yeast fitness relative to wild type (ratio to wild type); higher = fitter; tRNA-Arg(CCU), competitive growth, 37 C, YPD
# How it was run: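 For this measurement, the tRNA-Arg(CCU) gene was varied by chemical synthesis at a 3% per-site mutation rate across 69 sites, and each variant was placed at the native genomic locus in Saccharomyces cerevisiae. The pooled strains went through a 24-hour competition in YPD at 37°C in six parallel replicates, with amplicons from start and end populations read by 100-nucleotide paired-end sequencing. Darwinian fitness relative to wild type followed from the change in each genotype's frequency. Genotypes needed ≥ 100 starting reads, and estimates < 0.5 were set to 0.5.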
row,Variant,yeast fitness
1,GUUCUGUUGGCGUAAUGGUAACGGGUCUCCCUCCUAAGGCGAAGACUGCGGGUUCGAGUCCCGUACGGCACG,0.522
2,GUUCUGUUGGCGUAAUGGUAAAGCGUGUCCCUCCUAAGGAGAAGACUGCGGGUUCGAGUCCCGUACGGAACG,0.569
3,GUUCUGUUGGCGUAAUGGUAAUGCGUUUCCCUCCUAAGGAGGAGACUACGGGUUAGAGUACCGUACGGAUCG,≤ 0.5
4,GUUCUGUUGGCGUAAUGGUAAAGCAUCUCCCUCCUAAGGAGAAGACUGCGGGUUCGAGUCCCGUACGGAACG,0.781
5,GUUCUGUUGGCGUAAUGGUAAGGCGUCUACCUCCUAAGGAGAAGUCUGCGGGUUCGAGUCCCGUACGGAUCG,0.539
6,GUUCUGUUGGCGUAAUGGUAACGAGUCUCCCUUCUAAGGAGAAGACUGCGGGUUCGAGUCCCGUACGGAUCG,≤ 0.5
7,GUUCUGUUGGCGUAAUGGUAACGAGUCUCCCUCCUAAGGAAAAGACUGCGGGUUCGAGUCCCGUACGGCACG,≤ 0.5
8,GUUCUGUUGGUGUAAUGGUAACGCGUCUCCCCCCUAAGGAGAAGACUGUGGGUUCGAGUCCCGUACGGAACG,0.537
9,GUUCUGUUGGCGUAAUGGUAAGGCGUCUACCUCCUAAGGAGAAGUCUGCGGGUUUGAGUCCCGUACGGAACG,≤ 0.5
10,GUUCUGUUGGCGUAAUGGUAAGGGGUCUCAUUCCUAAGGAGAAGACUGCGGGUUCGAGUCCCGUACGGAACG,≤ 0.5
11,GUUCUGUUGGCGUAAUGGUAAUGCGUCUCCCUUCUAAGGAGAAGACUGCGGGUUCGAGUCCCGUACGGAACG,0.561
12,GUUCUGUUGGCGUAAUGGUAAAGCGUCUCCCUCCUAAGGAGAAGACUGCGGGUUCGAGUCUCGUCCGGAACG,≤ 0.5
13,GUUCUGUUGGCGUAAUGGUAACGGGUCUCCCUCCUAUGGAGAAGACUGCGGGUUCAAGUCCCGUCCGGAACG,≤ 0.5
14,GUUCUGUUGGUGUAAUGGUAACGCCUCUCCCUCCUAAGGAGAAGACUGCGGGUUCGAGUCCCGUACGGAACG,0.694
15,GUUCUGUUGGCGUAAUGGUAAUGAGUCUCCCUCCUAAGGAGAAGACUGCGGGUUCCAGGCCCGUACGGAACG,≤ 0.5
16,GUUCUGUUGGCGUAAUGGUAAUGCGUCUCCCUCCUAUGGAGAAGACUGCGGGUUCGAGUCCCGUACGUAACG,≤ 0.5
17,GUUCUGUUGGUGUAAUGGUAACGCGUCUCCCUCCUAAGGAGAAGAUUGCGAGUUCGAGUCCCGUAUGGAACG,≤ 0.5
18,GUUCUGUUGGCGUAAUGGUAAGGCGUCUCCCUCCUAAGGAGAAGACUGCCGGUUCGAGUCCCGUACGGAACG,≤ 0.5
19,GUUCUGUUGGUGUAAUGGUAACGGGUCUCCCUCCUAAGGAGAAGACUGCGGGUUCGAGUCUGGUCCGGAACG,≤ 0.5

row,Variant,yeast fitness
1,GUUCUGUUGGCGUAAUGGUAAGGCGUCACCGUCCUAAGGAGAAGACUGCGGGUUAGAGUCCCGUACGCAACG,0.542
2,GUUCUGUUGGCGUAAUGGUAAGGCGUCUCCCUCCUAAGGAGAAGACUGCGGGUUCGAGUCCCGUAGGGAACG,0.547
3,GUUCUGUUGGCGUAAUGGUAACGUGUCUCCCUCCUAAGGAGCAGACUGCGGGUUCGAGUCCCGUACGGAACG,0.746
4,GUUCUGUUGGCGUAAUGGUAAGGCGUCUACCUCCUAAGGAGAAGUCUGCGGGUUCGAGUCCCGUACGGAACG,0.627
5,GUUCUGUUGGCGUAAUGGUAAUGCGUCUCCCUCCUAAGGAGAACACUGCGGGUUCGAGUCCCGUACGGAACG,0.73
6,GUUCUGUUGGCGUAAUGGUAACGGGUCUCCCUCCUAAGGAGCAGACUGCGGGGUCGAGUCCCGUACGGAACG,≤ 0.5
7,GUUCUGUUGGCGUAAUGGUAACGGGUCUCCCUCCUAAGGAGAAGACUGCGGGUUCGAGUCCCGUACGGAACG,0.571
8,GUUCUGUUGGUGUAAUGGUAACGCAUCUCCCUCCUAGGGAGAAGAGUGCGCGUUCGCGUCUCGUACGGAACG,≤ 0.5
9,GUUCUGUUGGUGUAAUGGUAACGCGUCUCCCUCCUAAAGAGAAGACUGCGGGUUCGACUCUCGUAUGGAACG,0.573
10,GUUCUGUUGGCGUAAUGGUAAUGCGUCUCCCUUCUAAGGAGAAGACUGCGGGAUCGAGUCCCGUACGGAACG,≤ 0.5
11,GUUCUGUUGGCGUAAUGGUAAGGCGUCUCCCUCCUAAGGAGAAGCCUGCGGGUUCGAGUCCCGUACGGAACG,0.566
12,GUUCUGUUGGCGUAAUGGUAACGUGUCUCCCUCCUAAGGAGCAGACUGCGGGUUCGUGUCCCCUACGGAACG,≤ 0.5
13,GUUCUGUUGGCGUAAUGGUAAUGCGUCUCCCUCCUAAGGAGAAGACUGCGGGCUCGAGGCGUGUACGGAACG,≤ 0.5
14,GUUCUGUUGGCGUAAUGGUAACGUGUCUCCCUCCUAAGGAGCAGACUGCGGGUUCGUGUCCAGUACGGAACG,≤ 0.5
15,GUUCUGUUGGCGUAAUGGUAACGAGUCUCCCUUCUAAGGAGAAGACCGCGGGUUCGAGUCCCAUACUGAACG,0.718
16,GUUCUGUUGGCGUAAUGGUAAUGCGUCUCCCUCCUGAGGAGAAGACUGCGGGUUCGAGUCCCGUACGGAACG,0.749
17,GUUCUGUUGGCGUAAUGGUAAUGCGUCUCCCUCCUAUGGAGAAGACUGCGGGUUCGAGUCCCGUACGGAACG,0.535
18,GUUCUGUUGGUGUAAUGGUAACGCGUCUCCCUCCUAAGGAGAAGACUGCGGGUUCGAGUCGCCUACGGAACG,0.546
